# Measured values taken from ChEMBL document CHEMBL3351384, “Synthesis of pyrazoline-thiazolidinone hybrids with trypanocidal activity” (Eur J Med Chem, 2014).
# Legend:
# [1] = tested on: Trypanosoma brucei gambiense; experiment: Anti-trypanosomal activity against Trypanosoma brucei gambiense Feo bloodstream forms assessed as inhibition of parasite growth rate after 72 hrs by resazurin assay; type: functional, organism-based
# Summary of the method: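 Bloodstream-form Feo parasites in HMI9 with 10% FCS, 37 °C, 5% CO2. Log-phase cells harvested at 3000 × g and used at once. 10⁴ cells per well, with or without inhibitor (stocks in DMSO). Resazurin added and fluorescence read at 530 nm. Inhibition taken against drug-free wells. IC50 from dose–response curves ranging down to 10 ng/ml. Mean ± SD of three independent experiments.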
# [2] = tested on: Trypanosoma brucei gambiense; experiment: Anti-trypanosomal activity against Trypanosoma brucei gambiense Feo bloodstream forms assessed as inhibition of parasite growth rate at 50 ug/mL after 72 hrs by resazurin assay; type: functional; settings: read-out: GI
# Summary of the method: (§1)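 Fixed-concentration screen of bloodstream-form Feo parasites, 10⁴ cells per well, cultured in HMI9 with 10% FCS at 37 °C, 5% CO2. Most compounds tested at 50, 10 and 1; some at 100, 20 and 2. Growth measured by resazurin fluorescence at 530 nm. Percent inhibition calculated against untreated wells.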
# [3] = tested on: Trypanosoma brucei gambiense; experiment: Anti-trypanosomal activity against Trypanosoma brucei gambiense Feo bloodstream forms assessed as inhibition of parasite growth rate at 10 ug/mL after 72 hrs by resazurin assay; type: functional; settings: read-out: GI; summary of the method: as §1
# [4] = tested on: Trypanosoma brucei gambiense; experiment: Anti-trypanosomal activity against Trypanosoma brucei gambiense Feo bloodstream forms assessed as inhibition of parasite growth rate at 1 ug/mL after 72 hrs by resazurin assay; type: functional; settings: read-out: GI; summary of the method: as §1
# Trypanosoma cruzi = experiment: Anti-trypanosomal activity against Trypanosoma cruzi Y; type: functional, organism-based
# [5] = tested on: Trypanosoma brucei rhodesiense; experiment: Anti-trypanosomal activity against Trypanosoma brucei rhodesiense; type: functional, organism-based
# [6] = tested on: Trypanosoma brucei brucei; experiment: Anti-trypanosomal activity against Trypanosoma brucei brucei; type: functional, organism-based
# [7] = tested on: Trypanosoma brucei gambiense; experiment: Anti-trypanosomal activity against Trypanosoma brucei gambiense Feo bloodstream forms assessed as inhibition of parasite growth rate at 2 ug/mL after 72 hrs by resazurin assay; type: functional; settings: read-out: GI; summary of the method: as §1
# [8] = tested on: Trypanosoma brucei gambiense; experiment: Anti-trypanosomal activity against Trypanosoma brucei gambiense Feo bloodstream forms assessed as inhibition of parasite growth rate at 20 ug/mL after 72 hrs by resazurin assay; type: functional; settings: read-out: GI; summary of the method: as §1
# [9] = tested on: Trypanosoma brucei gambiense; experiment: Anti-trypanosomal activity against Trypanosoma brucei gambiense Feo bloodstream forms assessed as inhibition of parasite growth rate at 100 ug/mL after 72 hrs by resazurin assay; type: functional; settings: read-out: GI; summary of the method: as §1
# [10] = Cytotoxicity against rat L6 cells after 5 days by resazurin assay; type: cell-based
# Summary of the method: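 Rat myoblast L-6 cells in RPMI with 25 mM HEPES pH 7.3 and 10% fetal calf serum, 37 °C, 5% CO2. Compounds from DMSO stocks, final DMSO below 1%. Controls received DMSO only. Viability by resazurin conversion, fluorescence at 530 nm excitation and 590 nm emission after a further 4 h. CC50 is the mean ± SD of three independent experiments.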
# [11] = tested on: Trypanosoma brucei gambiense; experiment: Potency index, ratio of IC50 for nifurtimox to IC50 for test compound against Trypanosoma brucei gambiense Feo bloodstream forms assessed as inhibition of parasite growth rate after 72 hrs by resazurin assay; type: functional
# [12] = Selectivity index, ratio of CC50 for rat L6 cells to IC50 for Trypanosoma brucei gambiense Feo; type: functional
# Summary of the method: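 Computed as CC50 (L-6 cells, resazurin) divided by IC50 (T. b. gambiense Feo bloodstream forms, resazurin). Both values are means of three independent experiments.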
Compound,IC50 [1],inhibition of growth at 50 µg/mL [2],inhibition of growth at 10 µg/mL [3],inhibition of growth at 1 µg/mL [4],further results
O=C1NC(=S)/C(=C/N2N=C(c3ccccc3)CC2c2ccccc2O)S1 (configuration not stated),3.5 µM,85.8%,93.3%,61%,
CCC1SC(N/N=C/CSc2ccccc2)=NC1=O (configuration not stated),,,,,IC50 (Trypanosoma cruzi): 0.3 µM
CC1=NN(C2=NC(=O)CS2)C(c2ccccc2)C1 (configuration not stated),,,,,IC50 [5]: 12 µg/mL
COc1ccc(C2CC(c3ccccc3)=NN2C2=NC(=O)S/C2=C\c2ccc([N+](=O)[O-])cc2)cc1 (configuration not stated),,,,,IC50 [6]: 3.01 µg/mL
COc1ccc(C2CC(c3ccccc3)=NN2/C=C2\SC(=S)NC2=O)cc1 (configuration not stated),14.7 µM,91.5%,92.3%,21.9%,
CN(C)c1ccc(C2CC(c3ccccc3)=NN2/C=C2\SC(=S)NC2=O)cc1 (configuration not stated),10.5 µM,74%,76.2%,30.2%,
O=C1NC(=S)S/C1=C\N1N=C(c2ccc3ccccc3c2)CC1c1ccc(F)cc1 (configuration not stated),13.2 µM,85.4%,85%,19.9%,
CN1C(=O)/C(=C/N2N=C(c3ccccc3)CC2c2ccc(Cl)cc2)SC1=S (configuration not stated),,,,,inhibition of growth at 2 µg/mL [7]: 8.2%; inhibition of growth at 20 µg/mL [8]: 42%; inhibition of growth at 100 µg/mL [9]: 56%
CN1C(=O)/C(=C/N2N=C(c3ccc4ccccc4c3)CC2c2ccc(Cl)cc2)SC1=S (configuration not stated),> 1 µM,97%,97.2%,97.1%,CC50 at 120 h [10]: 154 µM
COc1ccc(C2CC(c3ccc4ccccc4c3)=NN2/C=C2\SC(=S)N(C)C2=O)cc1 (configuration not stated),0.6 µM,97.1%,97.2%,97.2%,CC50 at 120 h [10]: 175 µM; Ratio IC50 [11]: 6; Ratio CC50/IC50 [12]: 292
COc1ccc(C2CC(c3ccccc3)=NN2/C=C2\SC(=S)N(Cc3ccco3)C2=O)cc1 (configuration not stated),,46.6%,67.3%,37.9%,
COc1ccc(C2=NN(/C=C3\SC(=S)N(Cc4ccco4)C3=O)C(c3ccc(OC)cc3)C2)cc1 (configuration not stated),> 98.9 µM,12.8%,48.2%,38.7%,
COc1ccc(C2CC(c3ccc4ccccc4c3)=NN2/C=C2\SC(=S)N(Cc3ccco3)C2=O)cc1 (configuration not stated),,54.6%,32.1%,19.4%,
O=C1/C(=C/N2N=C(c3ccc4ccccc4c3)CC2c2ccc(Cl)cc2)SC(=S)N1Cc1ccco1 (configuration not stated),,59.6%,45.3%,29%,
COc1ccc(C2CC(c3ccccc3)=NN2/C=C2\SC(=S)N(c3ccc(C)cc3)C2=O)cc1 (configuration not stated),1.5 µM,17.8%,69.2%,52.5%,
COc1ccc(C2=NN(/C=C3\SC(=S)N(c4ccc(C)cc4)C3=O)C(c3ccc(OC)cc3)C2)cc1 (configuration not stated),,23.1%,55.5%,44.5%,

Compound,IC50 [1],inhibition of growth at 50 µg/mL [2],inhibition of growth at 10 µg/mL [3],inhibition of growth at 1 µg/mL [4],further results
Cc1ccc(N2C(=O)/C(=C/N3N=C(c4ccccc4)CC3c3ccc(N(C)C)cc3)SC2=S)cc1 (configuration not stated),> 20.1 µM,5.8%,51.9%,39.8%,
COc1ccc(C2=NN(/C=C3\SC(=S)N(c4ccc(C)cc4)C3=O)C(c3ccc(Cl)cc3)C2)cc1 (configuration not stated),2.5 µM,40.2%,70.4%,62.8%,
Cc1ccc(N2C(=O)/C(=C/N3N=C(c4ccc5ccccc5c4)CC3c3ccc(Cl)cc3)SC2=S)cc1 (configuration not stated),21.7 µM,41.7%,59.4%,27.6%,
CC(=O)Oc1cccc(N2C(=O)/C(=C/N3N=C(c4ccccc4)CC3c3ccccc3O)SC2=S)c1 (configuration not stated),1.1 µM,90.9%,93.8%,83.1%,CC50 at 120 h [10]: 13.6 µM; Ratio CC50/IC50 [12]: 12.4
COc1ccc(C2=NN(/C=C3\SC(=S)N(c4cccc(OC(C)=O)c4)C3=O)C(c3ccccc3O)C2)cc1 (configuration not stated),0.7 µM,89.5%,91.7%,90.1%,CC50 at 120 h [10]: 40 µM; Ratio IC50 [11]: 6; Ratio CC50/IC50 [12]: 57.1
COc1ccc(C2CC(c3ccccc3)=NN2/C=C2\SC(=S)N(c3cccc(OC(C)=O)c3)C2=O)cc1 (configuration not stated),10.8 µM,97.2%,97.5%,79.3%,
COc1ccc(C2CC(c3ccc4ccccc4c3)=NN2/C=C2\SC(=S)N(c3cccc(OC(C)=O)c3)C2=O)cc1 (configuration not stated),1.2 µM,94.7%,95.8%,87.6%,CC50 at 120 h [10]: > 172 µM; Ratio CC50/IC50 [12]: >143.8
CC(=O)Oc1cccc(N2C(=O)/C(=C/N3N=C(c4ccccc4)CC3c3ccc(N(C)C)cc3)SC2=S)c1 (configuration not stated),1.2 µM,81.6%,84.9%,53.1%,CC50 at 120 h [10]: > 184 µM; Ratio CC50/IC50 [12]: >153.6
CC(=O)Oc1cccc(N2C(=O)/C(=C/N3N=C(c4ccccc4)CC3c3ccc(Cl)cc3)SC2=S)c1 (configuration not stated),1.9 µM,90.3%,91.4%,42.1%,
CC(=O)Oc1cccc(N2C(=O)/C(=C/N3N=C(c4ccc5ccccc5c4)CC3c3ccc(Cl)cc3)SC2=S)c1 (configuration not stated),16.5 µM,90.6%,89.9%,66.7%,
COc1ccc(C2CC(c3ccc4ccccc4c3)=NN2/C=C2\SC(=O)NC2=S)cc1 (configuration not stated),18.6 µM,87.2%,74.7%,19.7%,
COc1ccc(C2CC(c3ccccc3)=NN2C(=O)CN/C=C2\SC(=S)N(C)C2=O)cc1 (configuration not stated),4.6 µM,96.1%,96.5%,62.3%,
CN1C(=O)/C(=C/NCC(=O)N2N=C(c3ccc4ccccc4c3)CC2c2ccc(Cl)cc2)SC1=S (configuration not stated),2.1 µM,93.5%,86.9%,52%,
CN1C(=O)/C(=C/NCC(=O)N2N=C(c3ccc4ccccc4c3)CC2c2ccc(F)cc2)SC1=S (configuration not stated),1.5 µM,95.6%,94.8%,46.6%,
CC1CS(=O)(=O)CCN1/N=C/c1ccc([N+](=O)[O-])o1 (configuration not stated) [NIFURTIMOX],4.4 µM,,,,CC50 at 120 h [10]: 78.2 µM; Ratio CC50/IC50 [12]: 17.8
